Values after ≈ are worked out from the molar mass of the structure shown.
Assays:
[1] = Cmax in Beagle dog at 5.2 mg/kg, po; assay type: ADME, organism-based, Canis lupus familiaris; parameters: dose 5.2 mg/kg, route oral; settings: in vivo
Summary of the method: (§1)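 Single IV (about 1 mg/kg) and oral (about 5 mg/kg) doses in rat, cynomolgus monkey and dog; CL, t1/2, Vss, Cmax, tmax, AUC and oral bioavailability F derived from plasma concentration-time data.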

[2] = biological target: T1, Cytochrome P450 1A2 (Homo sapiens, UniProt P05177); test: Inhibition of human CYP1A2; assay type: ADME
T1 sequence (P05177 whole entry): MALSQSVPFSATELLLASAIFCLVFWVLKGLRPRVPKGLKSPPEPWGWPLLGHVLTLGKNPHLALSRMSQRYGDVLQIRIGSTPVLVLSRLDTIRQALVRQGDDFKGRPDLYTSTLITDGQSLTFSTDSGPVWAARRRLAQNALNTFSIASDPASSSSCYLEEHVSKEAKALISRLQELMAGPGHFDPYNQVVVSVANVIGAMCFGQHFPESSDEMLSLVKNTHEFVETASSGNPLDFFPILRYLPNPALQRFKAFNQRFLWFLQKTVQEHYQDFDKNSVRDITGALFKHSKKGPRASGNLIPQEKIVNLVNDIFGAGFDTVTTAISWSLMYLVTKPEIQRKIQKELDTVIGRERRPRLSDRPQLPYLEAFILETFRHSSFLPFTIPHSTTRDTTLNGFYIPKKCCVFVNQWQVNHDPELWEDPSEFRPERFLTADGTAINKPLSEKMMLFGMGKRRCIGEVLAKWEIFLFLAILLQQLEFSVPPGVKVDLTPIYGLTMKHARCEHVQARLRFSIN

[3] = Protein binding in dog plasma; assay type: ADME, cell-free, Canis lupus familiaris; settings: read-out: PPB (converted)
[4] = Protein binding in cynomolgus monkey plasma; assay type: ADME, cell-free, Macaca fascicularis; settings: read-out: PPB (converted)
[5] = test system: Homo sapiens; test: Toxicity in normal healthy human at 200 to 1200 mg, po, administered as single dose; assay type: organism-based; settings: in vivo
Summary of the method: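 Human subjects received single oral doses of 200, 600, 800 or 1200 mg and were monitored for clinically significant adverse events.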

[6] = Oral bioavailability in cynomolgus monkey at 5 mg/kg; assay type: ADME, organism-based, Macaca fascicularis; settings: in vivo; summary of the method: as §1
[7] = Cmax in cynomolgus monkey at 5 mg/kg, po; assay type: ADME, organism-based, Macaca fascicularis; parameters: dose 5 mg/kg, route oral; settings: in vivo; summary of the method: as §1
[8] = Ssolubility of the compound at pH 6.1; assay type: physicochemical; settings: buffer
[9] = biological target: Human immunodeficiency virus type 1 integrase (Human immunodeficiency virus 1, UniProt Q7ZJM1); test: Inhibition of HIV1 integrase strand transfer activity
[10] = Oral bioavailability in Beagle dog at 5.2 mg/kg; assay type: ADME, organism-based, Canis lupus familiaris; settings: in vivo; summary of the method: as §1
[11] = Drug metabolism in cynomolgus monkey liver microsomes assessed as CYP-mediated metabolism by measuring compound half life; assay type: ADME, Macaca fascicularis
Summary of the method: (§2)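 Microsomal stability with NADPH (CYP-dependent) in rat, cynomolgus, dog and human microsomes; half-life in min.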

[12] = Oral bioavailability in Sprague-Dawley rat at 4.4 mg/kg; assay type: ADME, organism-based; settings: in vivo; summary of the method: as §1
[13] = AUC in cynomolgus monkey at 5 mg/kg, po; assay type: ADME, organism-based, Macaca fascicularis; settings: in vivo; summary of the method: as §1
[14] = organism: Homo sapiens; test: Inhibition of human p-gp assessed as decrease in [3H]-digoxin transport at 10 uM
[15] = Drug metabolism in human microsomes assessed as CYP-mediated metabolism by measuring compound half life; assay type: ADME; summary of the method: as §2
[16] = Clearance in cynomolgus monkey at 1 mg/kg, iv; assay type: ADME, organism-based, Macaca fascicularis; settings: in vivo; summary of the method: as §1
[17] = Drug metabolism in rat liver microsomes assessed as CYP-mediated metabolism by measuring compound half life; assay type: ADME; summary of the method: as §2
[18] = Volume of distribution at steady state in Sprague-Dawley rat at 0.87 mg/kg, iv; assay type: ADME, organism-based; settings: in vivo, read-out: Vdss
[19] = Ssolubility of the compound at pH 2.3; assay type: physicochemical; settings: buffer
[20] = Half-life in Beagle dog at 1 mg/kg, iv; assay type: ADME, organism-based, Canis lupus familiaris; settings: in vivo; summary of the method: as §1
[21] = Drug uptake in normal healthy human at 600 mg, po qd after 24 hrs; assay type: ADME, organism-based; settings: in vivo, read-out: Drug uptake
Summary of the method: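 Healthy volunteers given 600 mg orally once daily; mean plasma concentration measured 24 h post-dose (C24h).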

[22] = Volume of distribution at steady state in Beagle dog at 1 mg/kg, iv; assay type: ADME, organism-based, Canis lupus familiaris; settings: in vivo, read-out: Vdss
[23] = Protein binding in rat plasma; assay type: ADME, cell-free; settings: read-out: PPB (converted)
[24] = biological target: Cytochrome P450 2D6 (Homo sapiens, UniProt P10635); test: Inhibition of human CYP2D6; assay type: ADME
[25] = Dissociation constant, pKa of the compound; assay type: physicochemical
[26] = AUC in Beagle dog at 5.2 mg/kg, po; assay type: ADME, organism-based, Canis lupus familiaris; settings: in vivo; summary of the method: as §1
[27] = Cmax in Sprague-Dawley rat at 4.4 mg/kg, po; assay type: ADME, organism-based; parameters: dose 4.4 mg/kg, route oral; settings: in vivo; summary of the method: as §1
[28] = test system: HepG2; test: Cytotoxicity against human HepG2 cells; assay type: cell-based
[29] = biological target: T2, Nuclear receptor subfamily 1 group I member 2 (Homo sapiens, UniProt O75469); test: Transactivation of human PXR; assay type: ADME
T2 sequence (O75469 whole entry): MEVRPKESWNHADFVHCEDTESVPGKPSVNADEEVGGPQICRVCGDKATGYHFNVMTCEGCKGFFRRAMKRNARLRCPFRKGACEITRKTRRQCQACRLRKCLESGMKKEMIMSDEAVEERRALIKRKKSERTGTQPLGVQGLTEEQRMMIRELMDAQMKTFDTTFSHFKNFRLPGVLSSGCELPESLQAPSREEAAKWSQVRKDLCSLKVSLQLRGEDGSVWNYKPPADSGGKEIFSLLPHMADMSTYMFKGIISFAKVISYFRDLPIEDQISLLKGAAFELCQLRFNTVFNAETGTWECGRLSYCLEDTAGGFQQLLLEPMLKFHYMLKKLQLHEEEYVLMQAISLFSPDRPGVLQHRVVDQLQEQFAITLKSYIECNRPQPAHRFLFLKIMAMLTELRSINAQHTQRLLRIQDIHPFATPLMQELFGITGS
Summary of the method: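 Human PXR transactivation assay, with potency reported as EC20A and EC60A values.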

Cytochrome P450 2D6, sequence (P10635 whole entry): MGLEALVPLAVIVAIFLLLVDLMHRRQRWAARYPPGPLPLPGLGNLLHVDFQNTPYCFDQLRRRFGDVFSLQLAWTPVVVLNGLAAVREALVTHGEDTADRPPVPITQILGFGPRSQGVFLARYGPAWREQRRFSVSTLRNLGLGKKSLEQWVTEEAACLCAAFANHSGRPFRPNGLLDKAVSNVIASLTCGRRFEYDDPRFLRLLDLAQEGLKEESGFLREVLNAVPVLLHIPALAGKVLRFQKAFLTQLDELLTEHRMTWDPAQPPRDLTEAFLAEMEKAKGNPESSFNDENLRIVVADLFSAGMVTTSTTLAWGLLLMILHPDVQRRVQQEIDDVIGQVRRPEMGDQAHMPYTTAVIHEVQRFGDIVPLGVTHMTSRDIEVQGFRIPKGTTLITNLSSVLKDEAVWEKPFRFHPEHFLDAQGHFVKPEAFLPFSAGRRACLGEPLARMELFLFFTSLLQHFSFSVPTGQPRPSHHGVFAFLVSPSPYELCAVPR
Human immunodeficiency virus type 1 integrase, sequence (Q7ZJM1 whole entry): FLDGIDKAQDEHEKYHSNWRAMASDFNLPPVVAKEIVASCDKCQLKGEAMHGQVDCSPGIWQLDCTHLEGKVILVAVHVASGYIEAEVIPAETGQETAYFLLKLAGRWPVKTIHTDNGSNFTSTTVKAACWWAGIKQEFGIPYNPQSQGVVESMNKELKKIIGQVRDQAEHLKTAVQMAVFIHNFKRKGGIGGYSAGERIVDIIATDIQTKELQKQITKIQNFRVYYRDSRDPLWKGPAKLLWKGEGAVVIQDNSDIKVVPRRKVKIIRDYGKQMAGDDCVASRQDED

## CC1(C)OCCn2c1nc(C(=O)NCc1ccc(F)cc1)c(O)c2=O
[1]
  Cmax: 72.8 µM
[2]
  IC50: > 40 µM
[3]
  fraction unbound: 0.015
[4]
  fraction unbound: 0.041
[5]
  Activity: Non-Toxic
[6]
  bioavailability: 56%
[7]
  Cmax: 6.12 µM
[8]
  solubility: 21 µg/mL (≈ 60.5 µM)
[9]
  IC50: 0.003 µM
[10]
  bioavailability: 129%
[11]
  half-life: 1.6 h
[12]
  bioavailability: 86%
[13]
  AUC: 19.2 µM·h
[14]
  inhibition: 5%
[15]
  half-life: 1.83 h
[16]
  clearance: 6.8 mL/min/kg
[17]
  half-life: > 2 h
[18]
  Vd: 0.86 L/kg
[19]
  solubility: 9 µg/mL (≈ 25.9 µM)
[20]
  half-life: 6 h
[21]
  concentration at 24 h: 340 ng/mL
[22]
  Vd: 0.45 L/kg
[23]
  fraction unbound: 0.063
[24]
  IC50: > 40 µM
[25]
  pKa: 6.6
[26]
  AUC: 162 µM·h
[27]
  Cmax: 4.51 µM
[28]
  IC50: ≥ 45 µM
[29]
  EC50: > 50 µM
[29]; human
  EC20: > 50 µM

From ChEMBL document CHEMBL4118197, “The discovery and preclinical evaluation of BMS-707035, a potent HIV-1 integrase strand transfer inhibitor” (Bioorg Med Chem Lett, 2018)
